Variants at the floor of the assay were thinned out.
B1: tRNA (parent)
chain: GUUCCGUUGGCGUAAUGGUAACGCGUCUCCCUCCUAAGGAGAAGACUGCGGGUUCGAGUCCCGUACGGAACG

Variants of: B1
Assay: yeast fitness relative to wild type (ratio to wild type); higher = fitter; tRNA-Arg(CCU), competitive growth, 37 C, YPD
How it was run: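 Start and end populations of a pooled competition were compared by 100-nucleotide paired-end sequencing of gene amplicons. The Saccharomyces cerevisiae strains carried tRNA-Arg(CCU) gene variants at the native genomic locus, synthesised with a 3% per-site mutation rate at 69 sites, and competed in YPD at 37°C for 24 hours in six parallel replicates. Darwinian fitness relative to wild type was based on the change in genotype frequencies. Genotypes required ≥ 100 starting reads, and estimates < 0.5 were set to 0.5.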

Point of comparison: U2A C22U, yeast fitness 0.796. Against it:
- U2A G6A A36C — lower, 0.666
- U2A C31G U32G — lower, 0.526
- U2A G6C U16C C24U — lower, 0.523
- U2A G9A U13A C24A A45C U64A — lower, 0.537
- U2A C66U G67A — lower, 0.601
- U2A C24G U32A U54C G56A — lower, ≤ 0.5
- U2A C22G — higher, 0.888
- U2A C11G G25A A40U C49A C55U — lower, ≤ 0.5
- U2A C33U A37C — lower, 0.532
- U2A G6A C11G C49U G58C — lower, ≤ 0.5
- U2A C11G — lower, 0.647
- U2A C11A — lower, 0.614
- U2A C66A — lower, 0.704
- U2A C30U C46A U54A A57G — lower, ≤ 0.5
- U2A G6A C11U C31G G51A G67A — lower, ≤ 0.5
- U2A C29G C30G C49A G56C C61U — lower, 0.749
- U2A G6A C11G A42U A65G C66G G68A — lower, ≤ 0.5
- U2A C11U A14U U19G — lower, ≤ 0.5
- U2A C24U C30U C34U G52A C61A — lower, ≤ 0.5
- U2A C46G — higher, 0.829
- U2A C33A — lower, 0.721
- U2A C33U — lower, 0.636
- U2A C11G C27G U54A C66U — lower, ≤ 0.5
- U2A C5U G48A — lower, 0.611
- U2A G9A U19A A20U — lower, 0.622
- U2A G6C U7C A43C C46U G63C C66U — lower, ≤ 0.5
- U2A C46A A70C — lower, 0.705
- U2A G6A C11G C49U A65U — lower, ≤ 0.5
- U2A C31A G48A — lower, 0.619
- U2A C11G A40U — lower, 0.544
- U2A C27A — higher, 0.894
- U2A C27U — higher, 0.982
- U2A C33G G51C C66G G67A A69C — lower, ≤ 0.5
- U2A C30G U53C A57U C60U — lower, ≤ 0.5
- U2A C11A A14G C29U A65C — lower, 0.568
- U2A C22G G63A — lower, 0.568
- U2A C60U A65U A70U — lower, ≤ 0.5
- U2A C11U G23C C27A A69U — lower, ≤ 0.5
- U2A C33G C46A C66A — lower, ≤ 0.5
- U2A G9A G48C G50A — lower, ≤ 0.5
- U2A C27U C29U C62U — lower, ≤ 0.5
- U2A C34G A37U A40U C66U — lower, ≤ 0.5
- U2A G6C C33U A40G — lower, 0.547
- U2A C11U G23C C27A G50U — lower, ≤ 0.5
- U2A C24G U32A G58C G63C — lower, ≤ 0.5
- U2A C11U G48C — lower, ≤ 0.5
- U2A G9A U19C A69C — lower, 0.685
- U2A C30U A42G C60G C62G A65G — lower, 0.595
- U2A G6A U16C C24U G38C A65C — lower, ≤ 0.5
- U2A C24U A42C C62G — lower, ≤ 0.5
- U2A G9A U13A C24A A45C — lower, 0.536
- U2A G9A U13A U35G A70C — lower, ≤ 0.5
- U2A C24G G25A C61G G67C G68A — lower, ≤ 0.5
- U2A G9A C33U G38C A40U A42C — lower, ≤ 0.5
- U2A G9A A45C — lower, 0.682
- U2A C24G G63C G67C A69U — lower, ≤ 0.5
- U2A C61U G67C — lower, ≤ 0.5
- U2A C11G U47A — lower, ≤ 0.5
- U2A C31U U35C A45U — lower, ≤ 0.5
- U2A C11A G38C C60A — lower, 0.582
- U2A C24A A45G — lower, 0.568
- U2A C22A C49G — lower, ≤ 0.5
- U2A C31G C49U G51A G63A — lower, ≤ 0.5
- U2A C11G G17A A20U C33G G38C A70G — lower, ≤ 0.5
- U2A C29U — higher, 0.884
- U2A C24U C30U C34U G52A — lower, ≤ 0.5
- U2A C30G A37U U53A C55U A57U — lower, 0.574
- U2A C31G A65U A69C — lower, ≤ 0.5
- U2A C5U U47A G52A — lower, ≤ 0.5
- U2A G6A A40U C46A — lower, 0.596
- U2A C24A A36G A45G — lower, ≤ 0.5
- U2A G9A C31U C46G C49U C66G — lower, ≤ 0.5
- U2A C60G A70C — lower, 0.532
- U2A C60G A70U — lower, ≤ 0.5
- U2A C24A — lower, 0.662
- U2A G9A A37G U47C A65C — lower, ≤ 0.5
- U2A C27G A36G — lower, ≤ 0.5
- U2A C29A A45U — lower, 0.542
- U2A G9A A37G A65C — lower, ≤ 0.5
- U2A C24G A43U C46U A57G — lower, ≤ 0.5
- U2A C60G G63C — lower, ≤ 0.5
- U2A C60A — lower, 0.645
- U2A C11U A70C — lower, 0.587
- U2A C33A C55A G63A — lower, 0.513
- U2A C11U U19G C55U — lower, 0.571
- U2A C27A C60U A69G — lower, 0.514
- U2A C11G C34U A42U G68A — lower, ≤ 0.5
- U2A C31G A65U G67C — lower, ≤ 0.5
- U2A C11G U47A G48A C66U A70U — lower, ≤ 0.5
- U2A C34G A40C C46G — lower, 0.516
- U2A C30U G44C G51A C61U — lower, ≤ 0.5
- U2A C31U A40C C55G G68A A69U — lower, ≤ 0.5
- U2A C46A G51C — lower, 0.599
- U2A G6A C27G A42U A43U — lower, ≤ 0.5
- U2A G6A C33G C34G C61A — lower, ≤ 0.5
- U2A C30G G58C C66G — lower, ≤ 0.5
- U2A C11G C30A A57G — lower, ≤ 0.5
- U2A C11G A21G A37G — lower, ≤ 0.5
- U2A C29G U47G C49G U54G — lower, ≤ 0.5
- U2A C11U U19G — lower, 0.647
- U2A C49G — higher, 0.812
- U2A C49A — lower, 0.637
- U2A G6A U7C A15C C29G C33U — lower, ≤ 0.5
- U2A C11G C49A A70G — lower, ≤ 0.5
- U2A C11G G25A C49A — lower, 0.553
- U2A C33G A36C — lower, ≤ 0.5
- U2A C30U U32A C62G — lower, ≤ 0.5
- U2A G6A U7C G25A A36U C60A C62G — lower, ≤ 0.5
- U2A C11G A21G — lower, 0.567
- U2A C22U A40C — lower, 0.631
- U2A C5U U64C — higher, 1.06
- U2A C24A A42U — lower, ≤ 0.5
- U2A C11A C24G U47G — lower, ≤ 0.5
- U2A C5U G41A — lower, ≤ 0.5
- U2A G9A U19C — higher, 1.03
- U2A G6C U16C C24U A36G — lower, ≤ 0.5
- U2A C30U A57G — lower, ≤ 0.5
- U2A C31G C60G U64G — lower, 0.532
- U2A C49U A57U — lower, ≤ 0.5
- U2A C27G A37C C55U C62G C66G — lower, ≤ 0.5
- U2A C27U C34A — lower, ≤ 0.5
- U2A C22U A43U — lower, 0.533
- U2A C27A C60U U64C A69G — lower, ≤ 0.5
- U2A C31A A69U — lower, 0.604
- U2A C11U G58C — lower, 0.678
- U2A C22G G25C C61G — lower, 0.703
- U2A C22G G25C C61U — lower, ≤ 0.5
- U2A C27G C31U — lower, 0.539
- U2A C30A C61U — lower, ≤ 0.5
- U2A C11G C61A — lower, ≤ 0.5
- U2A C33G A42C — lower, 0.509
- U2A C60U A65U — lower, ≤ 0.5
- U2A C11G C49A C60U G68C — lower, 0.608
- U2A C33A C34U G56A A69C — lower, ≤ 0.5
- U2A C46G C49U — lower, 0.686
- U2A C24G G63A — lower, 0.551
- U2A C33A C55G A69C — lower, ≤ 0.5
- U2A G9A C11U A40U A42C A45G G50C C61U C66U — lower, ≤ 0.5
- U2A C34U — lower, 0.743
- U2A G6A C11G U28G C34G G44C C61G — lower, ≤ 0.5
- U2A C34G G58C C66U — lower, ≤ 0.5
- U2A C66U A70C — lower, 0.641
- U2A C29A C30U C46U G58C — lower, ≤ 0.5
- U2A C24U C30U C34U G52A C66G — lower, ≤ 0.5
- U2A C11A C31U — lower, ≤ 0.5
- U2A C11G A21G A65G — lower, ≤ 0.5
- U2A C11U C29G A37C A42U A57G G67A — lower, ≤ 0.5
- U2A C24G A42U — higher, 0.812
- U2A G6A C11G C49U G58C G68U — lower, ≤ 0.5
- U2A C22A A65C — lower, ≤ 0.5
- U2A C22A A65U — lower, ≤ 0.5
- U2A C5U G23A A37G A69G A70U — higher, 0.845
- U2A C24A C30U — lower, ≤ 0.5
- U2A C11G G17A A20U C33G G38C — lower, ≤ 0.5
- U2A C11G U28A A65G — lower, ≤ 0.5
- U2A G9A C34U C49G G52C C55U C62G — lower, ≤ 0.5
- U2A C11G U54C C61G — lower, ≤ 0.5
- U2A G6A C11G C49U G58C A69U — lower, ≤ 0.5
- U2A C27U U47G C55G G58C — lower, ≤ 0.5
- U2A C22U U32A A65G — lower, ≤ 0.5
- U2A C31G G39C C49U C60G — lower, ≤ 0.5
- U2A G6C U7C C30A G44A C66A — lower, 0.576
- U2A C29A A45U G67C — lower, ≤ 0.5
- U2A C46G C61U — higher, 0.804
- U2A C30U — higher, 0.812
- U2A G6C G52A — lower, ≤ 0.5
